Source: ChEMBL document CHEMBL1132970, “Synthesis of N-substituted 4-(4-hydroxyphenyl)piperidines, 4-(4-hydroxybenzyl)piperidines, and (+/-)-3-(4-hydroxyphenyl)pyrrolidines: selective antagonists at the 1A/2B NMDA receptor subtype” (J Med Chem, 2000)
pIC50: −log10 of the molar value.

Assays:
[1] = target: Glutamate NMDA receptor; Grin1/Grin2c (Rattus norvegicus, UniProt P35439+Q00961); experiment: Inhibitory activity against Xenopus oocytes expressing rat N-Methyl-D-aspartate (NR1A/2C) Receptor subtype.; type: cell-based, Oocyte
Chain of Glutamate NMDA receptor; Grin1/Grin2c (Q00961 whole entry, other chains not shown): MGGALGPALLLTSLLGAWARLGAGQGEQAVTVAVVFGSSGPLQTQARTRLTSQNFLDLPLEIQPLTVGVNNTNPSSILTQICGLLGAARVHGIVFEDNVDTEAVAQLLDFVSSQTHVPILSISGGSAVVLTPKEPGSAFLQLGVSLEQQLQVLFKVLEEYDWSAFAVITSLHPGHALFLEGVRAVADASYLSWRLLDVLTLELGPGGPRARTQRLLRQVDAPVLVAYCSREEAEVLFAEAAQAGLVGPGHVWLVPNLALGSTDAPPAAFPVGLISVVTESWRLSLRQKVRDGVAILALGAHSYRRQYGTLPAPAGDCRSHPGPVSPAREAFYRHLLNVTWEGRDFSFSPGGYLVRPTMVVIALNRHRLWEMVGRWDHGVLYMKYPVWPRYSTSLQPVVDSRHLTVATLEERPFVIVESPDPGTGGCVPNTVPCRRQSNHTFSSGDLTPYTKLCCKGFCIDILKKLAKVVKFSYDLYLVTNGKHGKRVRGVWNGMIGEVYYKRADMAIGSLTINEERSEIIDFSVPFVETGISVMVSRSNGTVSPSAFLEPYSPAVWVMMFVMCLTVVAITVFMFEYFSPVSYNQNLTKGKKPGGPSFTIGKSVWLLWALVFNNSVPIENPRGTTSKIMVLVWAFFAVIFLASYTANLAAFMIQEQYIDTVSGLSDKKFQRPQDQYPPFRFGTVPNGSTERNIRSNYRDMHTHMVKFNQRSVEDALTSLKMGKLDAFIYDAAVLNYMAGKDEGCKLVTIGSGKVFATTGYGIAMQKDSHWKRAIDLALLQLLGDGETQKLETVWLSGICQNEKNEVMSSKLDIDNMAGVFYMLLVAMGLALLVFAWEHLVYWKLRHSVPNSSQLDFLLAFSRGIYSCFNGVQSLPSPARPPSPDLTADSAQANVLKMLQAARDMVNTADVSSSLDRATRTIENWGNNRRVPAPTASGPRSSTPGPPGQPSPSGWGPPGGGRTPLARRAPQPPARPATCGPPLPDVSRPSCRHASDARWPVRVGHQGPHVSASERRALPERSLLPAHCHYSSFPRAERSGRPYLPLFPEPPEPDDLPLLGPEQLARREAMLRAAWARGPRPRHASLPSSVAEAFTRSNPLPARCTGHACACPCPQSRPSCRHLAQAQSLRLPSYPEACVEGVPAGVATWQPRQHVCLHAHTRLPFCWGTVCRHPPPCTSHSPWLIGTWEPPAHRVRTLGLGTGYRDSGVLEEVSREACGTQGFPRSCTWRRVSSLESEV
Summary of the method: (§1)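 Electrophysiology on oocytes expressing each NMDA subunit combination. IC50 from curve fitting of concentration-inhibition data pooled from 1-7 separate experiments.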

[2] = target: Glutamate NMDA receptor; Grin1/Grin2a (Rattus norvegicus, UniProt P35439+Q00959); experiment: Inhibitory activity against Xenopus oocytes expressing rat N-Methyl-D-aspartate (NR1A/2A) Receptor subtype.; type: cell-based, Oocyte; summary of the method: as §1
Chain of Glutamate NMDA receptor; Grin1/Grin2a (Q00959 whole entry, other chains not shown): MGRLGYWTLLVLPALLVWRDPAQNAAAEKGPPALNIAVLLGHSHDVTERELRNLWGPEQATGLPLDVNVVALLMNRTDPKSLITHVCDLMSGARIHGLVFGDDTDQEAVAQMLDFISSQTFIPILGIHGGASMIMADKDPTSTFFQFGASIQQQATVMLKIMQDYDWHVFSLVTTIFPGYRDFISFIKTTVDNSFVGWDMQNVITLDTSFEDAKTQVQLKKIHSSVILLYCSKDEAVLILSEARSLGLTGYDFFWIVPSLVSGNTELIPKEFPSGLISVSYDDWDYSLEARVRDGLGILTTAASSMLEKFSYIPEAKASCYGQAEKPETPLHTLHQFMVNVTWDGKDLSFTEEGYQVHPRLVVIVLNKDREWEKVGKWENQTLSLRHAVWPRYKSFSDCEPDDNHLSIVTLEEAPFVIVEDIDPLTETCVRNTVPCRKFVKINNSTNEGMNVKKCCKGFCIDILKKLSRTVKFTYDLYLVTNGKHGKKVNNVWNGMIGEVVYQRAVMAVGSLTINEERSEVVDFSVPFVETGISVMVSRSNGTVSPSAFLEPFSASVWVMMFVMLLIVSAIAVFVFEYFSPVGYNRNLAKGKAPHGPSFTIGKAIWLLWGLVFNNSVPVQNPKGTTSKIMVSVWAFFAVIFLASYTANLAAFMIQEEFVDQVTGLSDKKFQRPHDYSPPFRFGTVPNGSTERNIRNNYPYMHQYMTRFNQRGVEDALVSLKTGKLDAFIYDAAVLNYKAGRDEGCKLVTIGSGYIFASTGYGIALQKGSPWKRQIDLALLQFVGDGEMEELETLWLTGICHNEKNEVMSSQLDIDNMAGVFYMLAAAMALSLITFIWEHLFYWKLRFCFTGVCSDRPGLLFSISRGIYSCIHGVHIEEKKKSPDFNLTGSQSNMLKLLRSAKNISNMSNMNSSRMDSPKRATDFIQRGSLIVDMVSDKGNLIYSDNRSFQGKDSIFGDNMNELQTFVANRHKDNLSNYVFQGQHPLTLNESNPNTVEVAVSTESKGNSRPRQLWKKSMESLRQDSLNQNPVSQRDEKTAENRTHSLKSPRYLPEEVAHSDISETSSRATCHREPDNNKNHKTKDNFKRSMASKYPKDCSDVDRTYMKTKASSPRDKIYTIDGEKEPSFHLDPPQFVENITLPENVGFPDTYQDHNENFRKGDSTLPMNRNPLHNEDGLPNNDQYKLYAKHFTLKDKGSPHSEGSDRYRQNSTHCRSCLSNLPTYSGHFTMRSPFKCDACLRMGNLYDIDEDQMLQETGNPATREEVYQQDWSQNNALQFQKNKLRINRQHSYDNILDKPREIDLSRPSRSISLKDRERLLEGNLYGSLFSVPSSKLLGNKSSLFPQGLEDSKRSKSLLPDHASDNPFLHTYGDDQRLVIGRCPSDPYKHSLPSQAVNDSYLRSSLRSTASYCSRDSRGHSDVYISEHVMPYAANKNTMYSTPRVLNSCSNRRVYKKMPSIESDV

[3] = target: Glutamate NMDA receptor; Grin1/Grin2b (Rattus norvegicus, UniProt P35439+Q00960); experiment: Inhibitory activity against Xenopus oocytes expressing rat N-Methyl-D-aspartate (NR1A/2B) Receptor subtype.; type: cell-based, Oocyte; summary of the method: as §1
Chain of Glutamate NMDA receptor; Grin1/Grin2b (Q00960 whole entry, other chains not shown): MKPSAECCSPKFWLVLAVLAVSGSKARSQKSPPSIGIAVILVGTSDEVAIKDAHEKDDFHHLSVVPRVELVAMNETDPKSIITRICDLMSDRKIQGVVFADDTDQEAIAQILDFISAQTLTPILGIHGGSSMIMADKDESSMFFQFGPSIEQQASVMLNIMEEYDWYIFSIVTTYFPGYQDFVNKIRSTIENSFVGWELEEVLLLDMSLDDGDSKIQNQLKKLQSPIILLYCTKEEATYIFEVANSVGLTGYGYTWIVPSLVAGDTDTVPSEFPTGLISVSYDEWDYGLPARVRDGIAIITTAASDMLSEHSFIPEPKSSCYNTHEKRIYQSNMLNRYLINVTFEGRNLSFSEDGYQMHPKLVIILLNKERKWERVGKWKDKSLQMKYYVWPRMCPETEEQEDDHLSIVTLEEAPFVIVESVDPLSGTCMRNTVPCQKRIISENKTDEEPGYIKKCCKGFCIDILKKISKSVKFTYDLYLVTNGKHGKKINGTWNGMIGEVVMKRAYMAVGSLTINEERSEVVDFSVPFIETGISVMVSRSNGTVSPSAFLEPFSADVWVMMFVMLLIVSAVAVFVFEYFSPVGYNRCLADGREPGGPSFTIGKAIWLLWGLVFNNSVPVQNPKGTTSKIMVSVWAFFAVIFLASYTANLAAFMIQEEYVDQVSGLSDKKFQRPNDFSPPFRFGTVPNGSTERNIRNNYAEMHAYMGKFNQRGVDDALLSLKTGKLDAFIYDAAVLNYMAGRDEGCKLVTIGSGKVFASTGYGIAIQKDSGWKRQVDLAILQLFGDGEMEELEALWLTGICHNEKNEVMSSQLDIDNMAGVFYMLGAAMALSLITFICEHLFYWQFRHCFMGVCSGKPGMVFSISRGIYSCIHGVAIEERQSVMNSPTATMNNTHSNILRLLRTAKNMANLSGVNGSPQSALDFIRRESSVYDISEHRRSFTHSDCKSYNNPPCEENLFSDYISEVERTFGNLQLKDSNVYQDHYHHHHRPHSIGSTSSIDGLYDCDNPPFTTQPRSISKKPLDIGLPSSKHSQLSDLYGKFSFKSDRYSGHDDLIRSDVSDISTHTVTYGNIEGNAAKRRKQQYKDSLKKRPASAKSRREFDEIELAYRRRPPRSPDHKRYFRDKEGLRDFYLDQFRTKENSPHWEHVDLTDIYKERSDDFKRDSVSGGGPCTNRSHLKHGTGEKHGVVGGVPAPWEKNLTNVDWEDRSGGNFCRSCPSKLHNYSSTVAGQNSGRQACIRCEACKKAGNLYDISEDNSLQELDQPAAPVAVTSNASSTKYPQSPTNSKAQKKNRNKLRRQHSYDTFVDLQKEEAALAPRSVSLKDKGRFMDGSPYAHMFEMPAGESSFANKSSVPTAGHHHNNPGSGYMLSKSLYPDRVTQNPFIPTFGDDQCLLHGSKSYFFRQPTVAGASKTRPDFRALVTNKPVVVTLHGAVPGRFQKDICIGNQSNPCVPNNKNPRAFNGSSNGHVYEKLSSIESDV

[4] = target: T1, Adrenergic receptor alpha-1 (Rattus norvegicus, UniProt P15823+P23944+P43140); experiment: Inhibition of [3H]prazosin binding at alpha-1 adrenergic receptor in rat brain cortical membranes.; type: cell membranes, Membrane
T1 sequence (P15823 whole entry): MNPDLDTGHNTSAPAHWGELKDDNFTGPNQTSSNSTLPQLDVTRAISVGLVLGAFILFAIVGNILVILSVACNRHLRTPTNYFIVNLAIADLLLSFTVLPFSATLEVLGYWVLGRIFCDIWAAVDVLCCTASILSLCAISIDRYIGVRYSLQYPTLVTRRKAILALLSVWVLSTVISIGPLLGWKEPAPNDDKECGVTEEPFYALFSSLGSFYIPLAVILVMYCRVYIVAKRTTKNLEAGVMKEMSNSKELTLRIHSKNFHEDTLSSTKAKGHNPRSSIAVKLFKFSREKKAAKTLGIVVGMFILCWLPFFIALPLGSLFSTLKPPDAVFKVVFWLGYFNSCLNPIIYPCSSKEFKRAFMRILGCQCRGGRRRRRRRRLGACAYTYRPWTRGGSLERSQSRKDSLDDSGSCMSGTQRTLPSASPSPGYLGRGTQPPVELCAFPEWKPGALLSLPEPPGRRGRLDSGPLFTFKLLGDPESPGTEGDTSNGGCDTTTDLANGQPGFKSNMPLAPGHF
T1 sequence (P23944 whole entry): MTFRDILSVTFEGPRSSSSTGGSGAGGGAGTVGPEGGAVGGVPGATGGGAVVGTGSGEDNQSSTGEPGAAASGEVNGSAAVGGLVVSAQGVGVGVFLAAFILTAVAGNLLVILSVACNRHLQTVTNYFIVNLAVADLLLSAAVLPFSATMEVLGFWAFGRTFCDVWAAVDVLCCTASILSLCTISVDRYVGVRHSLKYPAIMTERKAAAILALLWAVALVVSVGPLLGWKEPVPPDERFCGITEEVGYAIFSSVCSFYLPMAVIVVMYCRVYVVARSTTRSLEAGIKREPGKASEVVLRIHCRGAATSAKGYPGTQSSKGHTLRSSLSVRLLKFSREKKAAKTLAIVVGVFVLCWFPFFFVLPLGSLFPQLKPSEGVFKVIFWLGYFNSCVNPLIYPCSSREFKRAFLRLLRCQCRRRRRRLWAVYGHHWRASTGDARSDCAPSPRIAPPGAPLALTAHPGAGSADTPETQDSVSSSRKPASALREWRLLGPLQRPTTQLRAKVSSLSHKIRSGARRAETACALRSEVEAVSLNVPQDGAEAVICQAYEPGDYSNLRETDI
T1 sequence (P43140 whole entry): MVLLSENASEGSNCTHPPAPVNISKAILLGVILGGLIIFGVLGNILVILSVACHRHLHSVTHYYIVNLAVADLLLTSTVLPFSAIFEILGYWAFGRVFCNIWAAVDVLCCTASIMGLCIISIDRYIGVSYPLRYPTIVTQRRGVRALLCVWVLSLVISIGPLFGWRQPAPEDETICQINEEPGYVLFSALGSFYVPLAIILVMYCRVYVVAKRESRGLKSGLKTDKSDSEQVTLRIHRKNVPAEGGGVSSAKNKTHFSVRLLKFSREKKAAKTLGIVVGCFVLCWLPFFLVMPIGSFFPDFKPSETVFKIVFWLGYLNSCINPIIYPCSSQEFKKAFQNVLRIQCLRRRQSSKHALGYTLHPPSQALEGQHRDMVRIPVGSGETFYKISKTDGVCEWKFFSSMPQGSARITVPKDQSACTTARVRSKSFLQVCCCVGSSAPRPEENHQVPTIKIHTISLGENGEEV
Summary of the method: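 Membranes from Sprague-Dawley rat cortex, sucrose/Tris homogenate washed three times. Assayed in 140 mM NaCl/5 mM MgCl2/50 mM Tris-HCl pH 7.4. 200 µg protein incubated with 0.8 nM [3H]prazosin; 10 µM phentolamine defined nonspecific binding. Nine concentrations in duplicate; IC50 from sigmoidal fit.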

[5] = target: D(2) dopamine receptor (Rattus norvegicus, UniProt P61169); experiment: Inhibition of [3H]-raclopride binding at Dopamine receptor D2 in rat brain membranes.; type: cell membranes
Chain of D(2) dopamine receptor (P61169 whole entry): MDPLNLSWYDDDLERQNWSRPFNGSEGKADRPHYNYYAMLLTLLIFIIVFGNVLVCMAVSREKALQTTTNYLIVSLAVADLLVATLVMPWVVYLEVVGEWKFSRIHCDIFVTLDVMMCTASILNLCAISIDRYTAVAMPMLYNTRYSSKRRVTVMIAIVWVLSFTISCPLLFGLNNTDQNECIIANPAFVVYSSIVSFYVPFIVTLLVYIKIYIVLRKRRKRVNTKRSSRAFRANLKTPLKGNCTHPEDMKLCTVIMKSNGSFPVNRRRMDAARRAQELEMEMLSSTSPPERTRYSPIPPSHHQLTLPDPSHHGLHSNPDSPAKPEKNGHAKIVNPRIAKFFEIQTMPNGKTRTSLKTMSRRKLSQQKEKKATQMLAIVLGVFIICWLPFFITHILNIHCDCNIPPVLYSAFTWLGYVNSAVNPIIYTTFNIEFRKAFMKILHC
Summary of the method: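 Rat striatal membranes, washed in 50 mM Tris-HCl pH 7.4, assayed in 120 mM NaCl/5 mM KCl/50 mM Tris-HCl pH 7.4. 200 µg membrane protein with 3 nM [3H]raclopride; nonspecific binding with 300 µM sulpiride. Nine concentrations in duplicate; IC50 by sigmoidal curve fit.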

[6] = organism: Mus musculus; experiment: Effective dose for protection against MES seizures in mice; type: functional
Summary of the method: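 Male Swiss Webster mice (23-27 g, food and water ad libitum), compound given iv as 5 mg/mL solution in 0.2 M Tris. Seizure protection tested 2 min after dosing; corneal electroshock, rectangular pulses 50 mA, 60-75 Hz, 0.8 ms width, 0.2 s train. Seizure scored as tonic hind-limb extension. ED50 with 95% confidence limits; at least 24 animals per compound.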

Compound | pIC50 [1] | pIC50 [2] | pIC50 [3] | IC50 [4] [µM] | pIC50 [5] | ED50 [6] [mg/kg]
c1ccc(CCCCN2CCC(c3ccccc3)CC2)cc1 | < 4.00 | < 4.00 | 5.66 |  |  | 
Oc1ccc(CC2CCN(CC#Cc3ccccc3)CC2)cc1 | < 4.00 | < 4.00 | 6.74 |  |  | 
Oc1ccc(C2CCN(CC(O)CCc3ccccc3)CC2)cc1 (stereo not drawn) | < 4.00 | < 4.00 | 7.72 | 1.4 | 5.23 | 0.46
Oc1ccc(C2CCN(CCCCCc3ccccc3)C2)cc1 (stereo not drawn) | < 4.00 | 4.39 | 7.77 |  |  | 
Oc1ccc(CC2CCN(CCCCc3ccccc3)CC2)cc1 | < 4.00 | < 4.00 | 7.15 |  |  | 
Oc1ccc(C2=CCN(CCCCc3ccccc3)CC2)cc1 | < 4.00 | < 4.00 | 7.96 |  |  | 
Oc1ccc(C2(O)CCN(CC(O)CCc3ccccc3)CC2)cc1 (stereo not drawn) | < 4.00 |  | 7.59 | 14 | 3.98 | 5.7
COc1ccc(C2CCN(CCCCc3ccccc3)CC2)cc1.Cl | < 4.00 | < 4.00 | < 4.00 | 1.7 | 6.39 | 0.56
CCCCN1CCC(c2ccc(O)cc2)CC1 | < 4.00 | < 4.00 | 4.21 |  |  | 
Oc1ccc(C2(O)CCN(CCCCc3ccccc3)CC2)cc1 | < 4.00 | 4.21 | 7.92 | 2.2 | 4.66 | 2.3

Second part, led by results:

pIC50 [1] | pIC50 [2] | pIC50 [3] | IC50 [4] [µM] | pIC50 [5] | Compound | ED50 [6] [mg/kg]
< 4.00 | < 4.00 | 7.12 |  |  | Oc1ccc(C2CCN(CCCCCc3ccccc3)CC2)cc1 | 
< 4.00 | < 4.00 | 7.66 | 0.54 | 5.92 | Br.Oc1ccc(C2CCN(CCCCc3ccccc3)CC2)cc1 | 0.23
< 4.00 | < 4.00 | 6.10 |  |  | Oc1ccc(CC2CCN(CCC#Cc3ccccc3)CC2)cc1 | 
< 4.00 | 4.37 | 6.64 |  |  | Oc1ccc(CCCCN2CCC(c3ccccc3)CC2)cc1 | 
< 4.00 | 4.29 | 7.13 |  |  | Oc1ccc(C2CCN(CCCc3ccccc3)CC2)cc1 | 
< 4.00 | 4.23 | 7.72 |  |  | Oc1ccc(C2CCN(CCOCc3ccccc3)CC2)cc1 | 
< 4.00 | < 4.00 | 7.23 |  |  | Oc1ccc(CC2CCN(CCCc3ccccc3)CC2)cc1 | 
< 4.00 | 4.28 | 6.89 |  |  | Oc1ccc(C2CCN(CCCCc3ccccc3)C2)cc1 (stereo not drawn) | 
